This note sets out measurements from ChEMBL document CHEMBL3769382, “Structure-Based Discovery of Novel and Selective 5-Hydroxytryptamine 2B Receptor Antagonists for the Treatment of Irritable Bowel Syndrome” (J Med Chem, 2016).

Each structure is given as a SMILES string.

The target of data set [1] is T1, 5-hydroxytryptamine receptor 2B (Homo sapiens, UniProt P41595). Put plainly: Antagonist activity at 5-HT2B receptor (unknown origin) expressed in CHO-K1 cells assessed as calcium flux at 1 uM after 60 mins by FLIPR assay. It counts as functional, cell-based. Summed up:
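CHO-K1 cells stably expressing 5-HT2B receptor, antagonist mode, calcium flux read-out. Compounds screened at 10 μM and 1 μM; dose-response curves run for compounds active in the screen to give IC50.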

For data set [2], the target named is T1, 5-hydroxytryptamine receptor 2B. As to the kind of experiment: Displacement of [3H]LSD from 5-HT2B receptor (unknown origin) after 1.5 hrs by microbeta scintillation counting method. Background: Loss of bound radioactivity is the signal in a displacement assay; it reports binding, not function.
For data set [3], the target named is T2, 5-hydroxytryptamine receptor 2C (Homo sapiens, UniProt P28335).
T2 sequence (P28335 whole entry): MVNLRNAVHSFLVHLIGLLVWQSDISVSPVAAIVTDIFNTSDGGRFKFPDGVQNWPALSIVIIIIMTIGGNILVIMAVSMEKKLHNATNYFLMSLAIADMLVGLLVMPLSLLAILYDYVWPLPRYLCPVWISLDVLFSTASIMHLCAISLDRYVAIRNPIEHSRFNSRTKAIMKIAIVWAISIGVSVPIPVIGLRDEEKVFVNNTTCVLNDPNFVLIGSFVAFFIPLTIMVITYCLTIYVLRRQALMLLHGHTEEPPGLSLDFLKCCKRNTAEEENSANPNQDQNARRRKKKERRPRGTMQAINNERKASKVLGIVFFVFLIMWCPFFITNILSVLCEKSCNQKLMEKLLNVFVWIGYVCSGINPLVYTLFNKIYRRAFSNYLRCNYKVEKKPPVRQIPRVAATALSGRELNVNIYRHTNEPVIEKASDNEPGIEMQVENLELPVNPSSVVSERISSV
As to the kind of experiment: Displacement of [3H]LSD from 5-HT2C receptor (unknown origin) after 1.5 hrs by microbeta scintillation counting method.

Data set [4] deals with T3, 5-hydroxytryptamine receptor 3A (Homo sapiens, UniProt P46098).
T3 sequence (P46098 whole entry): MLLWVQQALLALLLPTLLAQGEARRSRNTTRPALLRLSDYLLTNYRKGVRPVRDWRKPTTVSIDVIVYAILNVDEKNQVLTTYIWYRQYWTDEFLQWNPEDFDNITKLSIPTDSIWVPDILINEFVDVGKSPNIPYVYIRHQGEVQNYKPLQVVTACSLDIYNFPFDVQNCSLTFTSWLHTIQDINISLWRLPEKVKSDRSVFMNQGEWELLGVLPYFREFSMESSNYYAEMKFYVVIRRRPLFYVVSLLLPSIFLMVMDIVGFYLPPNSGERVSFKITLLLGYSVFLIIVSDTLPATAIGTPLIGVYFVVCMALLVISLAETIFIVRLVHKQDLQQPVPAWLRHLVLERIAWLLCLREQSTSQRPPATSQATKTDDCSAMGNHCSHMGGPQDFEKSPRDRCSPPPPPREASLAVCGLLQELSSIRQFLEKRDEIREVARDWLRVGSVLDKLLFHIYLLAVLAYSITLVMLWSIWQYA
As to the kind of experiment: Displacement of [3H]LY278584 from 5-HT3 receptor (unknown origin) after 1.5 hrs by microbeta scintillation counting method.

Data set [5] deals with 5-hydroxytryptamine receptor 5A (Homo sapiens, UniProt P47898). Put plainly: Displacement of [3H]LSD from 5-HT5A receptor (unknown origin) after 1.5 hrs by microbeta scintillation counting method.
Data set [6] concerns the target 5-hydroxytryptamine receptor 6 (Homo sapiens, UniProt P50406). Put plainly: Displacement of [3H]LSD from 5-HT6 receptor (unknown origin) after 1.5 hrs by microbeta scintillation counting method.
For data set [7], the target named is 5-hydroxytryptamine receptor 7 (Homo sapiens, UniProt P34969). As to the kind of experiment: Displacement of [3H]LSD from 5-HT7A receptor (unknown origin) after 1.5 hrs by microbeta scintillation counting method.
Data set [8] has as its target 5-hydroxytryptamine receptor 1E (Homo sapiens, UniProt P28566). Put plainly: Displacement of [3H]-5-HT from 5-HT1E receptor (unknown origin) after 1.5 hrs by microbeta scintillation counting method.
The target of data set [9] is 5-hydroxytryptamine receptor 2A (Homo sapiens, UniProt P28223). Put plainly: Displacement of [3H]Ketanserin from 5-HT2A receptor (unknown origin) after 1.5 hrs by microbeta scintillation counting method.
Data set [10] addresses 5-hydroxytryptamine receptor 1D (Homo sapiens, UniProt P28221). As to the kind of experiment: Displacement of [3H][…] from 5-HT1D receptor (unknown origin) after 1.5 hrs by microbeta scintillation counting method.
Data set [11] concerns the target T4, 5-hydroxytryptamine receptor 1A (Homo sapiens, UniProt P08908).
T4 sequence (P08908 whole entry): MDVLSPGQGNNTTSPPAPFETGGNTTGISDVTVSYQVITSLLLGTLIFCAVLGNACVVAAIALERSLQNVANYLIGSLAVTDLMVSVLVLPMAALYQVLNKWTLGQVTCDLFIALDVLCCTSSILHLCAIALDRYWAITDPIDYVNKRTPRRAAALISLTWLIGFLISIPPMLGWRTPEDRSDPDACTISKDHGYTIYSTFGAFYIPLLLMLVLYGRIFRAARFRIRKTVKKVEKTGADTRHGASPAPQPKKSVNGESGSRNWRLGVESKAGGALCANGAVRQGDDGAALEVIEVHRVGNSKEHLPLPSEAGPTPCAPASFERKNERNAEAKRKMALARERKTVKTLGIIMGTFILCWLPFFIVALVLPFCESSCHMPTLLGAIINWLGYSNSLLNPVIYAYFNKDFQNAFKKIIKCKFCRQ
As to the kind of experiment: Displacement of [3H]8-OH-DPAT from 5-HT1A receptor (unknown origin) after 1.5 hrs by microbeta scintillation counting method.

Data set [12] addresses 5-hydroxytryptamine receptor 1B (Homo sapiens, UniProt P28222). Put plainly: Displacement of [3H][…] from 5-HT1B receptor (unknown origin) after 1.5 hrs by microbeta scintillation counting method.
Data set [13] concerns Rattus norvegicus. Put plainly: Inhibition of visceral hypersensitivity in Sprague-Dawley rat model of IBS assessed as […] by measuring abdominal contraction at 30 mg/kg, po by colorectal distention test. It counts as functional. The settings on record: Abdomen. Put shortly: (§1)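 Rat IBS model induced by TNBS injection, then chronic unpredictable mild stress; colon histology checked by HE staining. Compound given orally at 30 mg/kg. Visceral sensitivity scored by abdominal withdrawal reflex, with pain thresholds in mmHg at scores 3 and 4. Compared with control rats; % inhibition derived from thresholds.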

For data set [14], the target named is Voltage-gated inwardly rectifying potassium channel KCNH2 (Homo sapiens, UniProt Q12809). Put plainly: Inhibition of human ERG channel by patch clamp assay. A general note: In patch-clamp work, channel activity is measured electrically.
Data set [15] relates to Rattus norvegicus. As to the kind of experiment: Acute toxicity in Sprague-Dawley rat at 500 mg/kg, po. The data set is classed as organism-based. The settings on record: in vivo.
The subject of data set [16] is Rattus norvegicus. Put plainly: Inhibition of visceral hypersensitivity in Sprague-Dawley rat model of IBS assessed as […] by measuring lifting of pelvic structure and arching of body at 30 mg/kg, po by colorectal distention test. It counts as functional. Summed up: as §1

Sequence of 5-hydroxytryptamine receptor 2A (P28223 whole entry): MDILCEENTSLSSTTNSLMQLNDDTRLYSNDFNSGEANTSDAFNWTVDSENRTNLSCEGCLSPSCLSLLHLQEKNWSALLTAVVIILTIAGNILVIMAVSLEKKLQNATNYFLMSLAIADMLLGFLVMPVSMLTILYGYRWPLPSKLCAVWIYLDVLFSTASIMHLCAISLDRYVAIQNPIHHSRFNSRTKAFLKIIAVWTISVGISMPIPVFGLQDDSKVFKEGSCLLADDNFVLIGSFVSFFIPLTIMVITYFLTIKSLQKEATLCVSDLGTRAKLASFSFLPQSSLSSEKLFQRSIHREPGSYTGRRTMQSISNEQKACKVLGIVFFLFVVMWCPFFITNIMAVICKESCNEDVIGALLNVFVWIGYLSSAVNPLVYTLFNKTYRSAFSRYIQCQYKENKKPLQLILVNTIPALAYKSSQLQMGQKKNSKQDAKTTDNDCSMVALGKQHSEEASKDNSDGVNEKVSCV
Sequence of 5-hydroxytryptamine receptor 1E (P28566 whole entry): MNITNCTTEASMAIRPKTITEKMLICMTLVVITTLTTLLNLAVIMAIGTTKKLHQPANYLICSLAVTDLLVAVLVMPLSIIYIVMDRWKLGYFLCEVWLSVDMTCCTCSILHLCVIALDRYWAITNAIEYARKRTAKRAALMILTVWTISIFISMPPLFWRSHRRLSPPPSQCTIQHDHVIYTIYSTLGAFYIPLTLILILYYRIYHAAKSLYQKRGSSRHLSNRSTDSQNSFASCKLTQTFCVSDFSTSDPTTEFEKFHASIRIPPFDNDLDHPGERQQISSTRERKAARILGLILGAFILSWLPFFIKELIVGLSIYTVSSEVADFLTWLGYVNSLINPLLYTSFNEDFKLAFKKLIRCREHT
Sequence of 5-hydroxytryptamine receptor 7 (P34969 whole entry): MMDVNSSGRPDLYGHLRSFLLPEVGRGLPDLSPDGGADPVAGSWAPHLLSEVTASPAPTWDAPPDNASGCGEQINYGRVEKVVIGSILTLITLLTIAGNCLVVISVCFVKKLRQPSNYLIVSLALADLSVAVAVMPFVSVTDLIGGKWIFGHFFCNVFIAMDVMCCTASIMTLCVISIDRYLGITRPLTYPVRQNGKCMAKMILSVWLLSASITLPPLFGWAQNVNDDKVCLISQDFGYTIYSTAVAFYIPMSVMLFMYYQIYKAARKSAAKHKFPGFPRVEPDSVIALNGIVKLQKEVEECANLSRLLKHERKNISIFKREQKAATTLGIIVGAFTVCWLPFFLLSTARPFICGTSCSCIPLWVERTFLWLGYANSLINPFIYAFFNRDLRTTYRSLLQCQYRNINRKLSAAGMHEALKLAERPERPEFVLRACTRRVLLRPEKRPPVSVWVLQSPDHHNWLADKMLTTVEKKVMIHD
T1 sequence (P41595 whole entry): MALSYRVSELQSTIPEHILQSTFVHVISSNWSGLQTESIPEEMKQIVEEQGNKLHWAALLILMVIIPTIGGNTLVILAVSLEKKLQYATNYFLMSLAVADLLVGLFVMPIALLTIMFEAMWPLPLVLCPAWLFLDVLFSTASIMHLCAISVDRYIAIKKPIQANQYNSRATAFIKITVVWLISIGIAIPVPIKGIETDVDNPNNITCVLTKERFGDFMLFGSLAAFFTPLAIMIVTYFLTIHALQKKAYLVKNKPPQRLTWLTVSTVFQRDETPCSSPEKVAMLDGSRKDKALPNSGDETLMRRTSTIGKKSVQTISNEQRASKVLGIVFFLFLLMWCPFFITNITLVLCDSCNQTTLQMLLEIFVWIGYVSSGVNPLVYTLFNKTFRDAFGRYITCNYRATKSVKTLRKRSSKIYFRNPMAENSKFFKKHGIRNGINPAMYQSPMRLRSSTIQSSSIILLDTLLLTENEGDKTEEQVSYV
Sequence of 5-hydroxytryptamine receptor 6 (P50406 whole entry): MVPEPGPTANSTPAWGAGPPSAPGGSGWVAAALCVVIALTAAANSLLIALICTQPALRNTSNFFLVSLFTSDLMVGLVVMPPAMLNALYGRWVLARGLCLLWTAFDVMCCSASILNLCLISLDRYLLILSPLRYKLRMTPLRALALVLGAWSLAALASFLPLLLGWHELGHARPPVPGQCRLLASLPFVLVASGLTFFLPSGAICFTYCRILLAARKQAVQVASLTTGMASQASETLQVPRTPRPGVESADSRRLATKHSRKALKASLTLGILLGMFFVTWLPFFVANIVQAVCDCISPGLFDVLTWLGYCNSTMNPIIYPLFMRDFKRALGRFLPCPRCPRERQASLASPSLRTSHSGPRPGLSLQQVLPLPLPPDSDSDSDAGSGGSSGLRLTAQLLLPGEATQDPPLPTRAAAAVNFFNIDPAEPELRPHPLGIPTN
Sequence of 5-hydroxytryptamine receptor 1B (P28222 whole entry): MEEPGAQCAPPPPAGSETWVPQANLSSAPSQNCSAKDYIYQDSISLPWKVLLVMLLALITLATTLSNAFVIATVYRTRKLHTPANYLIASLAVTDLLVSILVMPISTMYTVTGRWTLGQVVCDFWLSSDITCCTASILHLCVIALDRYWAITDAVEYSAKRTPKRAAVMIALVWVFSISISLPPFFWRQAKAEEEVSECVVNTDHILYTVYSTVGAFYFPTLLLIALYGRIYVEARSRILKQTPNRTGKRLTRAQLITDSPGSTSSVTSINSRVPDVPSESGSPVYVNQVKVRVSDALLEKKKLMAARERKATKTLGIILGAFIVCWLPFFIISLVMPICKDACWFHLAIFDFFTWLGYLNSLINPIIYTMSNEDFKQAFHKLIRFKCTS
Sequence of 5-hydroxytryptamine receptor 5A (P47898 whole entry): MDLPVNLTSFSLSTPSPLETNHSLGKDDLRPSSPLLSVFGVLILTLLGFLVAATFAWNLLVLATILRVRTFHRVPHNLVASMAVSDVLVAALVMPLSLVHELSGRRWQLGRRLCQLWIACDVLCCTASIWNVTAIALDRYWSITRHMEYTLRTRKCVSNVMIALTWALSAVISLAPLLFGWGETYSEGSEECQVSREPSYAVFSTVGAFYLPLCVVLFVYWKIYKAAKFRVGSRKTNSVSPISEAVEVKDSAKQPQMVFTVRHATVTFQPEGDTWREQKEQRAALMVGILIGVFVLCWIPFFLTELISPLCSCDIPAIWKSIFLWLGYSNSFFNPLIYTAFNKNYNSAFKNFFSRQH
Sequence of 5-hydroxytryptamine receptor 1D (P28221 whole entry): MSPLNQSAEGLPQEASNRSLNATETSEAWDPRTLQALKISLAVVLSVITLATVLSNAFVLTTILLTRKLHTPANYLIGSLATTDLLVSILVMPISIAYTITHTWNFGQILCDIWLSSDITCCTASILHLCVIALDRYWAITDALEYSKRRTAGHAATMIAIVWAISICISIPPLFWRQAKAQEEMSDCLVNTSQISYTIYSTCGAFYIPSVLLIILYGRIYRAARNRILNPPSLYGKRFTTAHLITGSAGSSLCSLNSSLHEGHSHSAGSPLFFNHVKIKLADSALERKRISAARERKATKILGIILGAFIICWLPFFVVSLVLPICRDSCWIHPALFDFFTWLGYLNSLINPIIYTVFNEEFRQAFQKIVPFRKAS
Sequence of Voltage-gated inwardly rectifying potassium channel KCNH2 (Q12809 whole entry): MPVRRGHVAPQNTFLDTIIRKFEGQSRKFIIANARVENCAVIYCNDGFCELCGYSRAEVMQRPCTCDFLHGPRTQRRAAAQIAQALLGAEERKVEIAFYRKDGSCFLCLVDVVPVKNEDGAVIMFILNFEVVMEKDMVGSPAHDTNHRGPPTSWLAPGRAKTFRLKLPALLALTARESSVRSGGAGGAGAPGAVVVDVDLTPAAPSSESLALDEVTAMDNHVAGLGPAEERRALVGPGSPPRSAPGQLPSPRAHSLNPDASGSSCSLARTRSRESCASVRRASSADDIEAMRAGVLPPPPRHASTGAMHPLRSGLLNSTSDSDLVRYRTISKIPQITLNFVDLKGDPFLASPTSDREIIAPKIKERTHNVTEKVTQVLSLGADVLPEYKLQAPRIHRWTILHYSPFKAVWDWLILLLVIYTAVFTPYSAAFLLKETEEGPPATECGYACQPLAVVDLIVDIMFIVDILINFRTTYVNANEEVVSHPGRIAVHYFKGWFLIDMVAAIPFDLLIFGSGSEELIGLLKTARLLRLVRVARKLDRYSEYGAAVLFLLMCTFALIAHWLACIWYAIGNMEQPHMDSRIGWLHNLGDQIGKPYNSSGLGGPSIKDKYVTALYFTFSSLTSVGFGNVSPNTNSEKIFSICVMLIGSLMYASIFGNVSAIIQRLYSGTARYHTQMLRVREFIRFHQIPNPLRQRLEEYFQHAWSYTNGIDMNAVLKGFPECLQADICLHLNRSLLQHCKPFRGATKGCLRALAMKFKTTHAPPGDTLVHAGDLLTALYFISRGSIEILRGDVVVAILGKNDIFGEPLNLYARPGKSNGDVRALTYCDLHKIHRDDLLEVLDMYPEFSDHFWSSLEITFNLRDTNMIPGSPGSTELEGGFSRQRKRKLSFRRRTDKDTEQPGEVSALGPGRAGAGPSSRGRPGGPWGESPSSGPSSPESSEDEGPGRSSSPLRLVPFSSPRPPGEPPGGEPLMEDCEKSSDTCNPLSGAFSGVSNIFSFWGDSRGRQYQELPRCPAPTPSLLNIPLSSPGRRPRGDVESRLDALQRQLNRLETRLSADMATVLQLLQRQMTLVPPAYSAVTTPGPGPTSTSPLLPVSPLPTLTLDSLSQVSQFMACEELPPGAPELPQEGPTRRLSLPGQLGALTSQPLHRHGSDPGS

With `Cc1ccccc1NC1=NC(N)=NC2(CCCCC2)N1`, the inhibition in [1] turned out to be 39.9%.

On to `COc1cccc(NC2=NC(N)=NC3(CCCCC3)N2)c1`, for which, in [1], the inhibition came out at 84.6%.

`CCOC(=O)c1cccc(N(C)C2=NC(N)=NC3(CCCCC3)N2)c1`: the inhibition in [1] turned out to be 50.4%.

Consider `CC1(C)N=C(N)N=C(Nc2cccc(Br)c2)N1`, for which the Ki in data set [2] was 20.5 nM; in [3], 265 nM; in data set [4] it was above 10000 nM; in [5] it was 389 nM; in data set [6] it was 696 nM; in data set [7], 2080 nM. Besides, the Ki is above 10000 nM in [8]; 783 nM in [9]; 2650 nM in data set [10]; 660 nM in [11]; 1530 nM in data set [12]. For the same compound, the inhibition in data set [1] was 75.9%.

As to `CN(C)c1ccc(NC2=NC(N)=NC3(CCCCC3)N2)cc1`, the inhibition in [1] stood at 17.6%.

With `CCOC(=O)c1cccc(NC2=NC(N(C)C)=NC3(CCCCC3)N2)c1`, the Ki is 38.5 nM in [2]; 1200 nM in data set [3]; above 10000 nM in data set [4]; 595 nM in data set [5]; 4780 nM in data set [6]; 516 nM in [7]. In addition, the Ki in data set [8] was above 10000 nM; in data set [9] it was 1540 nM; in data set [10], 3830 nM; in data set [11], 116 nM; in data set [12] it was 9650 nM. Moreover, in data set [1], the inhibition turned out to be 91.8%.

With `CCCOC(=O)c1cccc(NC2=NC(N)=NC3(CCCCC3)N2)c1`, the inhibition in data set [1] was found to be 110%.

Consider `COc1cccc(NC2=NC(N)=NC3(CCCC3)N2)c1`, for which the inhibition in [1] turned out to be 63%.

Take `NC1=NC2(CCCCC2)NC(Nc2ccc(Cl)cc2)=N1`: the inhibition in data set [1] was determined as 57.1%.

For `Cc1ccc(NC2=NC(N)=NC3(CCCCC3)N2)cc1`, the inhibition in [1] came out at 50.2%.

`NC1=NC2(CCCCC2)NC(Nc2cccc(Br)c2)=N1`: the inhibition in vivo at 30 mg/kg with Rattus norvegicus [13] came to 68%; with Rattus norvegicus [16], 63%. The Ki in data set [2] was 6.2 nM; in [3], 156 nM; in data set [4] it was above 10000 nM; in [5], 227 nM; in data set [6], 3030 nM; in data set [7], 401 nM. Besides, the Ki was above 10000 nM in data set [8]; 211 nM in data set [9]; 2900 nM in data set [10]; 320 nM in [11]; above 10000 nM in [12]. Besides, the IC50 in data set [14] was above 1000 nM. Also, the Activity result with Rattus norvegicus [15] is reported as “Non-toxic”. Further, in data set [1], the inhibition turned out to be 97.4%.

Consider `CCOC(=O)c1cccc(NC2=NC(NC)=NC3(CCCCC3)N2)c1`, for which, in data set [1], the inhibition is 108%.

`CCNC(=O)c1cccc(NC2=NC(N)=NC3(CCCCC3)N2)c1`: the Ki was 27.5 nM in data set [2]; 1900 nM in [3]; above 10000 nM in data set [4]; 994 nM in data set [5]; 5910 nM in data set [6]; 427 nM in data set [7]. Besides, the inhibition constant (Ki) was above 10000 nM in data set [8]; 1310 nM in data set [9]; above 10000 nM in data set [10]; 6760 nM in data set [11]; above 10000 nM in [12]. In addition, the inhibition in [1] worked out at 95.5%.

Turning to `CCN(CC)C(=O)c1cccc(NC2=NC(N)=NC3(CCCCC3)N2)c1`, the inhibition in data set [1] was determined as 40.7%.

With `NC1=NC2(CCCCC2)NC(Nc2cccc(C(=O)O)c2)=N1`, the inhibition in [1] came to 4.4%.

As to `CCCC(=O)c1cccc(NC2=NC(N)=NC3(CCCCC3)N2)c1`, the inhibition in data set [1] worked out at 106%.

For `CCOC(=O)c1cccc(NC2=NC(N)=NC3(CCCCC3)N2)c1`, the Ki is 7.2 nM in data set [2]; 851 nM in data set [3]; above 10000 nM in data set [4]; 457 nM in [5]; 3590 nM in data set [6]; 472 nM in data set [7]. The Ki in data set [8] is above 10000 nM; in data set [9] it was 174 nM; in [10], 8590 nM; in data set [11] it was 714 nM; in data set [12] it was above 10000 nM. For the same compound, the inhibition in data set [1] was 107%.

Consider `NC1=NC2(CCCCC2)NC(Nc2cccc(C(=O)C3CC3)c2)=N1`, for which, in [1], the inhibition came to 4%.

`COc1ccccc1NC1=NC(N)=NC2(CCCCC2)N1`: in data set [1], the inhibition came out at 20.7%.

Usually inhibition stands for the drop in the measured response relative to a control, in per cent. For orientation: Ki means the dissociation constant of the complex between target and ligand, obtained from inhibition or displacement. Read a high Ki as lower affinity. In general, inhibition in vivo refers to how much of the control response was suppressed. In general, IC50 refers to the midpoint of a concentration-inhibition curve. Read a low IC50 as greater potency in that assay.
